# Where “and” joins values, the source holds several entries; their conditions need not be identical. Equal entries are not always repeated. Calls of active or inactive are those of the source. No cut-off for these calls is given here. Where a SMILES comes first, the peptide text is derived from it.
# Assays:
# [1] = system: HepG2; test: Cytotoxicity against human HepG2 cells assessed as reduction in cell viability measured after 22 hrs by cell-titer glo assay; type: functional, cell-based
# In short: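 HepG2 cells at 250 cells/well, 1536-well format, settled 4 h at 37 °C and 5% CO2. Compound added acoustically (50 nL), 22 h at 37 °C. CellTiter-Glo reagent added, 15 min at room temperature, then luminescence read.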
# [2] = biological target: T1, Caspase-2 (Homo sapiens, UniProt P42575); test: Inhibition of recombinant cp-caspase-2 (unknown origin) using Z-VDVAD-AFC as substrate measured after 40 mins by fluorescence assay
# T1 sequence (P42575 whole entry): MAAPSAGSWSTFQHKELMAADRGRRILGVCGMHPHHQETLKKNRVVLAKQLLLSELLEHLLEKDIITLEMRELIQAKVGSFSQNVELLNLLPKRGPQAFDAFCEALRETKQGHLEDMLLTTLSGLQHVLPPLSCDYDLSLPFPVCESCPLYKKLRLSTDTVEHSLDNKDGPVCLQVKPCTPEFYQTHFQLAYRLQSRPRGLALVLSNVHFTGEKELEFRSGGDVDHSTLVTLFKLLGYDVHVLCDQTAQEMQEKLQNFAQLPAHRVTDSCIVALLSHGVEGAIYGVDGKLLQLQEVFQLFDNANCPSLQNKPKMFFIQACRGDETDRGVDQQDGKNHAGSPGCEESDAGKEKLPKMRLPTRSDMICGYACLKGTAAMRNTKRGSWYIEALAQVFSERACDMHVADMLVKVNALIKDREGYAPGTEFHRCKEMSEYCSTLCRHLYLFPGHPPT
# In short: (§1)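 Ten-point curves in duplicate, 0.4 nM–100 µM. Enzyme (5 nM caspase-2 or cp-caspase-2) in MES pH 6.5 buffer with 10 mM DTT, preincubated with compound 40 min at 37 °C. Then 5 µM Z-VDVAD-AFC. AFC read at ex 400/em 505 nm every 3 min for 1 h. Background-corrected 40-min values fitted to four-parameter sigmoidal curves. Mean ± SEM of N independent experiments.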
# [3] = biological target: T2, Caspase-2 (Homo sapiens) (UniProt P42575); test: Inhibition of recombinant caspase-2 (unknown origin) at 12.5 uM using Z-VDVAD-AFC as substrate measured after 40 mins by fluorescence assay relative to control
# T2 sequence (whole entry): T1 sequence (P42575 whole entry)
# In short: (§2)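 Two-point single-run screen in duplicate at 12.5 and 6.25 µM. Then 5 µM Z-VDVAD-AFC, 40 min at 37 °C, stopped with 5 M acetic acid. AFC fluorescence read at ex 400/em 505 nm, corrected for buffer+protein background.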
# [4] = biological target: T3, Caspase-3 (Homo sapiens, UniProt P42574); test: Inhibition of recombinant caspase-3 (unknown origin) using Ac-DEVD-AFC as substrate measured after 40 mins by fluorescence assay
# T3 sequence (P42574 whole entry): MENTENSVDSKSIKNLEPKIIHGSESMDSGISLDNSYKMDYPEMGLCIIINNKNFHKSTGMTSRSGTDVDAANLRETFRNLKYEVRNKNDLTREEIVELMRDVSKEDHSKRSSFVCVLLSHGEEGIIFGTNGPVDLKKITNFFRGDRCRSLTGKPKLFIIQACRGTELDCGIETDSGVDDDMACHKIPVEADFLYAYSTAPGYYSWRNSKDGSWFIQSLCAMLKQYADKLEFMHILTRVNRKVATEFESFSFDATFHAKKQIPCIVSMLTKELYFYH
# [5] = system: HepG2; test: Induction of GSH depletion in human HepG2 cells at >10 uM measured after 22 hrs by GSH-glo luminescence assay; type: functional, cell-based
# In short: (§3)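 HepG2 cells at 250 cells/well, 1536-well format, settled 4 h at 37 °C and 5% CO2. Compound added (50 nL), 22 h incubation. Medium removed by centrifugation. GSH-Glo reagent 30 min at RT, then Luciferin Detection Reagent 15 min at RT. Luminescence read.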
# [6] = biological target: T3, Caspase-3; test: Inhibition of recombinant caspase-3 (unknown origin) at 62.5 uM using Ac-DEVD-AFC as substrate measured after 40 mins by fluorescence assay relative to control; settings: recombinant caspase-3, probe Ac-DEVD-AFC
# [7] = biological target: T1, Caspase-2; test: Inhibition of recombinant caspase-2 (unknown origin) using Z-VDVAD-AFC as substrate measured after 40 mins by fluorescence assay; in short: as §1
# [8] = biological target: T2, Caspase-2 (Homo sapiens); test: Covalent irreversible binding affinity to recombinant caspase-2 (unknown origin) assessed as modification at Cys320 residue measured after 1 hr by trypsin digestion based UPLC-MS/MS analysis
# In short: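 Recombinant caspase-2 (34 µM, 15 µL) mixed with test compound (1 µL of 10 mM DMSO stock), brought to 50 µL in MES pH 6.5 caspase-2 buffer, 1 h at 37 °C. Then iodoacetamide (62 mM final) 1 h dark RT. Samples denatured in 8 M urea/5 mM DTT and re-alkylated with IAD. Trypsin digestion overnight at 37 °C with 10% acetonitrile. C18 desalting, then gradient LC-MS/MS peptide sequencing.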
# [9] = biological target: T2, Caspase-2 (Homo sapiens); test: Inhibition of recombinant caspase-2 (unknown origin) at 6.25 uM using Z-VDVAD-AFC as substrate measured after 40 mins by fluorescence assay relative to control; in short: as §2
# [10] = organism: Homo sapiens; test: Selectivity ratio of IC50 for recombinant caspase-3 (unknown origin) to recombinant caspase-2 (unknown origin)
# [11] = system: HepG2; test: Induction of GSH depletion in human HepG2 cells at <10 uM measured after 22 hrs by GSH-glo luminescence assay; type: functional, cell-based; in short: as §3
# [12] = biological target: T3, Caspase-3; test: Inhibition of recombinant caspase-3 (unknown origin) at 125 uM using Ac-DEVD-AFC as substrate measured after 40 mins by fluorescence assay relative to control; settings: recombinant caspase-3, probe Ac-DEVD-AFC
# [13] = biological target: T2, Caspase-2 (Homo sapiens); test: Irreversible inhibition of recombinant caspase-2 (unknown origin) assessed as ratio of Kinact/Ki using Z-VDVAD-AFC as substrate measured after 40 mins by fluorescence assay
# In short: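 Caspase-2 kinetic fluorometric assay with Z-VDVAD-AFC. kOBS values obtained from progress curves at four or more inhibitor concentrations. kinact/Ki then derived by two-step irreversible secondary regression (Copeland).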
# [14] = system: HepG2; test: Induction of GSH depletion in human HepG2 cells measured after 22 hrs by GSH-glo luminescence assay; settings: HepG2, 22 h, read-out: pIC50 (converted)
# [15] = biological target: T2, Caspase-2 (Homo sapiens); test: Covalent irreversible binding affinity to recombinant caspase-2 (unknown origin) assessed as modification at Cys320 residue […] measured after 1 hr by trypsin digestion based UPLC-MS/MS analysis
# In short: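 Recombinant caspase-2 (34 µM stock) incubated 1 h at 37 °C with compound (10 mM DMSO stock) in pH 6.5 MES buffer with NaCl, CHAPS, sucrose and 10 mM DTT. Free cysteines were capped with iodoacetamide (62 mM final, 1 h, dark, RT). Samples were dried, denatured in 8 M urea/DTT, re-alkylated, trypsin-digested overnight at 37 °C, C18-desalted and analysed by gradient LC-MS/MS peptide sequencing.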
Structure (SMILES),IC50 [2] [µM],inhibition [3] [%],IC50 [4],"inhibition at 40 min, 62.5 µM [6] [%]",IC50 [7],Activity [8],inhibition [9] [%],Ratio IC50 [10],"inhibition at 40 min, 125 µM [12] [%]",Ratio [13],IC50 [14] [µM],Activity [1],Activity [5],Activity [11],"IC50 ([1]; HepG2, 22 h) [µM]",Activity [15]
O=C(CCl)Nc1ccc(NC(=O)c2cccs2)cc1,,93,9.55 µM,24,1.29 µM,Active,92,7,30,5.86 10^4/M/s,,,,,,
NC(=O)CI,,,,,,,,,,,,,,,,Active
CC(=O)N[C@H](C(=O)N[C@@H](CC(=O)O)C(=O)N[C@H](C(=O)N[C@@H](C)C(=O)N[C@H](C=O)CC(=O)O)C(C)C)C(C)C (Ac-VDVAD-aldehyde),0.0479,,,,,,,,,,,,,,,

# Continued, in another order:
IC50 [2] [µM],inhibition [3] [%],IC50 [4],"inhibition at 40 min, 62.5 µM [6] [%]",IC50 [7],Activity [8],inhibition [9] [%],Ratio IC50 [10],"inhibition at 40 min, 125 µM [12] [%]",Ratio [13],IC50 [14] [µM],Structure (SMILES),Activity [1],Activity [5],Activity [11],"IC50 ([1]; HepG2, 22 h) [µM]",Activity [15]
6.03,79,> 50.1 µM,0,3.16 µM,Active,62,> 16,14,,,CN1C(=O)CN(C(=O)CCl)c2ccc(Br)cc21,Active,Active,inactive,,
4.9,89,35.5 µM and > 31.6 µM,10,1.82 µM and 3.39 µM,Active,79,,16,,1.78,Cc1nc(-c2ccc3c(c2)CCN3C(=O)CCl)cs1,,,,2.24,
,79.7,> 63.1 µM,,5.25 µM,,,> 12,21.7,,,COc1ccc2nc(NC(=O)CCl)sc2c1,,,,,
,92,28.8 µM,59,1.07 µM and 3.31 µM,Active,86,27,90,4.49 10^4/M/s,,O=C1CN(C(=O)CCl)c2ccccc2N1,Active,Active,inactive,,

# Reference: ChEMBL document CHEMBL5634075, “An electrophilic fragment screening for the development of small molecules targeting caspase-2” (Eur J Med Chem, 2023)
